# Rows were chosen to be rich in hits. Some 6.4% of all compounds tested hit in one or more screens of this group.
# CHOP inh = inhibitors of CHOP promoter induction, primary screen, cell-based, unfolded protein response, luciferase reporter | CHO-K1 CHOP-promoter luciferase, tunicamycin-induced, 15-18 h | inhibition, % at 10 µM | 220,000 tested, 3.8% active;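 active = compounds that reduced the stress-induced luciferase reporter signal by more than about 70% of percent inhibition, limit read from the data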;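 also: 0% = tunicamycin plus vehicle and 100% = wells without tunicamycin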
# EBV gp42 block = Epstein-Barr virus gp42 inhibitors, primary screen, biochemical, uHTS, fluorescence polarization; Glycoprotein 42 (Epstein-Barr virus (strain AG876)), Q1HVG2; Fluorescence polarization binding assay, mP read-out; inhibition, % (tested at 21.74 µM); 220,000 tested, 0.42% active; AID 1085, 2008; in the data active = inhibition above about 50%
# Target sequence (Q1HVG2 whole entry, looked up): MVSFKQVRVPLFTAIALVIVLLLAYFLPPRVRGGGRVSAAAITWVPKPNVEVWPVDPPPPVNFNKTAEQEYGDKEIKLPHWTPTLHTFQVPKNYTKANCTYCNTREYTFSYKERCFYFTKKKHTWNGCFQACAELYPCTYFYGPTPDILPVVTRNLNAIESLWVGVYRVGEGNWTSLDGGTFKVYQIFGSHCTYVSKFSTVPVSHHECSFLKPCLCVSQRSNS
# NR3A LBD binder = binders of NR3A ligand-binding domain, primary screen, biophysical, differential scanning fluorimetry, uHTS; Glutamate receptor ionotropic, NMDA 3A (GRIN3A) ligand-binding domain; NR3A LBD differential scanning fluorimetry, Tm shift; 0% = protein alone, 100% = glycine-bound protein; Tm shift relative to glycine control, % at 25 µM; 340,000 tested, 2.5% active;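 active = melting temperature shift of at least 10% of the positive control shift, at one fixed dose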
# WT yeast gro inh = growth inhibition of WT strain, primary screen, mitochondrial fusion inhibitor project, WT and mutant strains, chemical genetic; inhibition, % at 10 µM; 190,000 tested, 2.1% active; mitochondrial fusion phenotypic screen; in the data active = inhibition above about 58%; tested in S. cerevisiae
# MPTP block = mitochondrial permeability transition pore inhibitors, primary screen, biochemical, isolated mouse mitochondria, absorbance; 360,000 tested, 1.4% active; inhibition, % at 10 µM; Ca2+ swelling absorbance, 30 min;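 active = inhibition of 50% or more, scaled per plate between neutral and stimulator controls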;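 also: 0% = DMSO wells given calcium and 100% = 1 mM EGTA wells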
# Tb MetRS inh = T. brucei MetRS inhibitors, primary screen, biochemical, luminescence; methionyl-tRNA synthetase (Trypanosoma brucei brucei); purified T. brucei MetRS, ATP depletion, Kinase-Glo luminescence; inhibition, % at 11.9 µM; 360,000 tested, 0.4% active;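 active = inhibition above a per-plate cutoff of the control wells' mean inhibition plus 3 SD, cut at about 5.5% in these data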;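 also: 0% = DMSO wells median and 100% = median of wells with control inhibitor compound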
#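 Measured by: Kinase-Glo luciferase luminescence reporting remaining unconsumed ATP. Material: purified T. brucei MetRS enzyme. Doses: 11.9 µM compound single dose, 0.9% DMSO. Medium: HEPES buffer containing pyrophosphatase, BSA, spermine, DTT. Times: 15 min preincubation, 2 h reaction, all 25 °C. Reagent: methionine, ATP and bulk E. coli tRNA.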
# * = called active by the depositor; nt = no result shown.
SMILES,CHOP inh,EBV gp42 block,NR3A LBD binder,WT yeast gro inh,MPTP block,Tb MetRS inh
COc1cc2c(cc1NC(=O)c1cccc(S(=O)(=O)N(C)C)c1)oc1ccccc12,-16,-12,14*,1,0,-1
COC(=O)c1c(NC(=O)c2ccco2)sc2c1CCC2,76*,13,0,1,2,0
Cn1c(=O)c2[nH]c(SCCN3CCOCC3)nc2n(C)c1=S,nt,nt,-2,nt,-2,0
CCOc1ccccc1OCCCOc1ccc(C)cc1Cl,41,-4,4,9,2,-1
CC(C)Nc1nc(Oc2ccc(Cl)cc2)cc(C(F)(F)F)n1,74*,-8,3,30,1,-1
O=C(N/N=C/c1ccc(Cl)cc1)c1n[nH]c2c1CCCC2,-63,-9,2,nt,9,0
CCOc1ccc(C(C)C)cc1S(=O)(=O)Nc1ccc(Cl)cn1,50,-10,12*,0,-2,-1
CSc1cccc(NC(=O)/C=C/c2ccco2)c1,-7,10,-6,13,0,1
O=C(Nc1ccc(-c2csc(Nc3ccc(Cl)cc3)n2)cc1)c1cccc(C(F)(F)F)c1,49,-8,34*,nt,nt,nt
COc1ccccc1/C=C/C=N\N1CCN(Cc2ccccc2Cl)CC1,11,-8,6,63*,2,0
COc1ccc(C2(c3ccc(OC)cc3)NC(=O)N(CC(=O)Nc3ccc(OC)c(OC)c3)C2=O)cc1,nt,nt,1,nt,-1,0
CCCCNc1c(-c2ccc(SC3CCCCC3)c(OC)c2)nc2ccc(C)cn12,nt,nt,-10,nt,6,0
COc1ccccc1N(C(=O)CNC(=O)c1ccco1)C(C(=O)NC1CCCC1)c1ccncc1 (stereo not given),-11,-15,1,-18,-2,0
CC1CC(N(C(=O)c2ccccc2Cl)c2ccccc2)c2ccccc2N1 (stereo not given),18,3,3,67*,0,0
Cn1c(CC(=O)Nc2ccccc2C(F)(F)F)c(Sc2ccccc2)c2ccccc21,76*,-7,-2,-11,2,0
Cc1ccc(C(=O)Nc2ccc3ccccc3c2)cc1,nt,nt,16*,nt,0,0
Cc1ccc(N=Cc2nc(-c3ccc(C)cc3)oc2O)cc1,-9,-19,-1,12,0,-1
Oc1ccccc1Cn1c(-c2ccccc2O)nc2ccccc21,16,-10,0,10,44,0
Cc1ccoc1C(=O)Nc1ccc(CC(=O)O)cc1,73*,4,2,20,0,-2
O=C(O)C1C2CCC1C(O)C2 (stereo not given),nt,nt,nt,nt,1,0
CC1CCc2cc(F)ccc2N1C(=O)c1cnc2sccn2c1=O (stereo not given),79*,-18,-1,-9,-2,0
CCCC1CCc2c(c3ccccc3[nH]c2=O)O1 (stereo not given),76*,-10,2,19,-2,-1
Cc1ccc(/C=C/C(=O)N2CCc3ccccc3C2)cc1,72*,-10,0,28,-1,-1
O=C(/C=C/c1cccc(F)c1)Nc1ccc(S(=O)(=O)N2CCOCC2)cc1,nt,nt,37*,nt,-1,0
Cn1c(=O)c2ncn(CC(=O)Nc3ccc(N4CCOCC4)cc3)c2n(C)c1=O,12,-6,2,13,-1,0
SMILES,CHOP inh,EBV gp42 block,NR3A LBD binder,WT yeast gro inh,MPTP block,Tb MetRS inh
COc1cc(C)cc(C(=O)C=Cc2ccccc2)c1O,nt,nt,17*,nt,-2,0
C=CCn1c(N)c(C(=O)OCC)sc1=S,24,-1,1,2,0,0
COc1cc(NC(=O)c2ccc(C(C)(C)C)cc2)c(OC)cc1NC(=O)CN1CCCCC1,26,-1,0,70*,3,0
COc1cccc(NC(=S)N(CCCN2CCCC2)Cc2ccco2)c1,15,-11,0,-14,-3,0
O=C(C1=NN(c2ccccc2)C2C(=O)N(c3ccccc3)C(=O)C12)c1ccccc1 (stereo not given),59,59*,2,-1,1,2
CCCNC(=S)Nc1cc2oc3ccccc3c2cc1OC,nt,nt,18*,nt,0,0
Cc1c(C)c2c(c(C)c1O)CC[C@@](C)(CCC[C@H](C)CCC[C@H](C)CCCC(C)C)O2,nt,nt,-1,nt,1,0
CS(=O)(=O)c1ccc(C(=O)OCC(=O)N2CCCc3ccccc32)cc1,nt,nt,3,nt,-3,0
Cc1ccc(NC(=O)COC(=O)C2CCN(c3ccc(C(F)(F)F)cn3)CC2)cc1,nt,nt,8,nt,0,2
Cc1cccc(C2=NN(c3ccccc3)[C@@H](C(=O)N3CCOC3=O)[C@@H]2c2ccccc2)c1,nt,nt,-2,nt,1,1
COc1ccc(-c2cc(C(=O)NC(C)C)no2)cc1,8,-11,0,-2,0,-2
COc1ccc(/C=C2\SC(=O)N(CCC(=O)Nc3ccc(S(=O)(=O)Nc4nccs4)cc3)C2=O)cc1,15,1,11*,-2,8,0
O=C1N/C(=N/Nc2ccccc2)S/C1=C\c1ccccc1,36,5,10*,25,1,-1
O=c1c(-c2cccnc2)nc2ccccc2n1C(CCc1ccccc1)c1nc2ccccc2[nH]1 (stereo not given),nt,nt,nt,nt,1,-1
CCOC(=O)C1=C(C)N(C[C@@H]2CC[C@@H](Cc3ccc4cc(OC)ccc4c3)O2)C(=O)NC1c1ccccc1 (stereo not given in full),nt,nt,-2,nt,-1,0
CC1=CN(S(=O)(=O)c2ccc(C)cc2)C[C@@H]2c3ccccc3N(S(=O)(=O)c3ccc(C)cc3)[C@H]12,nt,nt,17*,nt,0,0
CCOC(=O)C1CCCN(C(=O)c2cc(S(=O)(=O)N(C)C)ccc2N2CCCC2)C1 (stereo not given),nt,nt,11*,nt,0,0
Oc1[nH]c2ccccc2c1N=Nc1ccccc1F,91*,-231,8,12,5,0
COc1ccc(S(=O)(=O)/C(C#N)=C/Nc2cccc(OC)c2)cc1,nt,nt,1,nt,3,0
CCS(=O)(=O)Nc1ccc(-c2cc(-c3ccccc3)c3cc(C)ccc3n2)cc1,87*,25,10*,90*,1,-1
COc1ccc(CN2CCN(Cc3c[nH]c4ccccc34)CC2)c(OC)c1,nt,nt,nt,nt,1,0
CCCNC(=O)N[C@@H](Cc1ccccc1)C(=O)OC,-6,12,0,2,2,-1
O=C(c1ccc(CNc2c(N3CCOCC3)c(=O)c2=O)cc1)N1CC=C(c2ccccc2)CC1,5,14,-2,9,-1,0
COc1cc(CNCCc2ccc(S(N)(=O)=O)cc2)ccc1OCC(=O)N1CCCCC1,3,-21,-1,1,3,0
Fc1ccc2nc(Nc3ccccc3)sc2c1,45,4,19*,12,5,0
CNc1ccc(/C=C(\CCC(=O)O)c2nc3ccccc3s2)cc1[N+](=O)[O-],29,-1,25*,-14,1,-1
CCOC(=O)c1ccc(NC(=O)Cn2ncc(Cl)c(Cl)c2=O)cc1,108*,-4,2,48,1,0
